{"source": "ChEMBL document CHEMBL3108692", "about": "“Potent Targeting of the STAT3 Protein in Brain Cancer Stem Cells: A Promising Route for Treating Glioblastoma” (ACS Med Chem Lett, 2013)", "key": {"[1]": {"tested_on": "BT73", "assay": "Antitumor activity against human BT73 cells xenografted in NOD-SCID mouse assessed as decrease in tumor size at 10 mg/kg, ip administered as 4 days on/3 days off schedule measured 2 hrs post last dose by hematoxylin/eosin staining", "type": "functional, organism-based", "set-up": "dose 10 mg/kg", "outline": "(§1)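 Mice were NOD-SCID with orthotopic BT73 human glioma xenografts. Starting on day 7, they received 10 intraperitoneal doses of 10 mg/kg or vehicle on a 4 days on/3 days off schedule. Animals were killed 2 h after the last dose and brain tumors excised. Read-outs were hematoxylin/eosin staining for tumor cellularity and immunohistochemistry for pSTAT3, Ki67 (proliferation) and TUNEL (apoptosis).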"}, "[2]": {"organism": "Homo sapiens", "assay": "Induction of apoptosis in human 147EF cells assessed as PARP cleavage at 0.1 to 1 uM after 3 hrs by Western blotting analysis", "type": "functional, cell-based"}, "[3]": {"organism": "Homo sapiens", "assay": "Inhibition of AKT phosphorylation in human 147EF cells at 0.1 to 1 uM after 3 hrs by Western blotting analysis", "type": "cell-based"}, "[4]": {"assay": "Cytotoxicity against human 73M cells assessed as cell viability after 8 days by Alamar Blue assay", "type": "functional, cell-based", "details": "192 h"}, "[5]": {"molecular_target": "T1, Signal transducer and activator of transcription 3 (Homo sapiens, UniProt P40763)", "T1 sequence (P40763 whole entry)": "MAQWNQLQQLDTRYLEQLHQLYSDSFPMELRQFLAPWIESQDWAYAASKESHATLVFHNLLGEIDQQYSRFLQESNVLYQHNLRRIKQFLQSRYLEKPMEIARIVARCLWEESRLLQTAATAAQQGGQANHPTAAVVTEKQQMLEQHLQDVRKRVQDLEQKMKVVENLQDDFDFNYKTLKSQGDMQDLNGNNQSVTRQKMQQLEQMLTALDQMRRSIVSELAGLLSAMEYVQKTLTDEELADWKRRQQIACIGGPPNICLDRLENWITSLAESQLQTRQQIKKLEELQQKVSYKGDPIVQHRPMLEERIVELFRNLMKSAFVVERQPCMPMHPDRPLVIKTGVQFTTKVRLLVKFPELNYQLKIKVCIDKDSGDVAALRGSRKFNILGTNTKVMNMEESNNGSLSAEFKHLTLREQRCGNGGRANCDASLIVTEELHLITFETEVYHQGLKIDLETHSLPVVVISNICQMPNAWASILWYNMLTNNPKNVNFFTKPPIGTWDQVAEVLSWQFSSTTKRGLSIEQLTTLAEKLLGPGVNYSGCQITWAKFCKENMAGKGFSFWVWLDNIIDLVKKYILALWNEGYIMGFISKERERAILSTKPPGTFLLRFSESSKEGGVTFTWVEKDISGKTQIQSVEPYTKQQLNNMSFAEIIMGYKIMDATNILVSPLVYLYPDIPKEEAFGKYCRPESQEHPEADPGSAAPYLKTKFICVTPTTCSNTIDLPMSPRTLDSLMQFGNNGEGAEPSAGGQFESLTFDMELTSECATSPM", "assay": "Inhibition of STAT3 phosphorylation at Y705 in human 147EF cells at 0.1 to 1 uM after 3 hrs by Western blotting analysis", "type": "cell-based"}, "[6]": {"assay": "Cytotoxicity against human 30M cells assessed as cell viability after 8 days by Alamar Blue assay", "type": "functional, cell-based", "details": "192 h"}, "[7]": {"molecular_target": "T1, Signal transducer and activator of transcription 3", "assay": "Inhibition of STAT3 phosphorylation at Y705 in human 73M cells at 1 uM", "type": "cell-based", "outline": "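Human 73M glioblastoma brain tumour stem cells were exposed to the inhibitor alongside the JAK2 inhibitor reference WP1066. Activated STAT3 was then read out by Western blot for STAT3 phosphorylated at Y705.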"}, "[8]": {"molecular_target": "Platelet-derived growth factor receptor beta (Homo sapiens) (UniProt P09619)", "sequence (P09619 whole entry)": "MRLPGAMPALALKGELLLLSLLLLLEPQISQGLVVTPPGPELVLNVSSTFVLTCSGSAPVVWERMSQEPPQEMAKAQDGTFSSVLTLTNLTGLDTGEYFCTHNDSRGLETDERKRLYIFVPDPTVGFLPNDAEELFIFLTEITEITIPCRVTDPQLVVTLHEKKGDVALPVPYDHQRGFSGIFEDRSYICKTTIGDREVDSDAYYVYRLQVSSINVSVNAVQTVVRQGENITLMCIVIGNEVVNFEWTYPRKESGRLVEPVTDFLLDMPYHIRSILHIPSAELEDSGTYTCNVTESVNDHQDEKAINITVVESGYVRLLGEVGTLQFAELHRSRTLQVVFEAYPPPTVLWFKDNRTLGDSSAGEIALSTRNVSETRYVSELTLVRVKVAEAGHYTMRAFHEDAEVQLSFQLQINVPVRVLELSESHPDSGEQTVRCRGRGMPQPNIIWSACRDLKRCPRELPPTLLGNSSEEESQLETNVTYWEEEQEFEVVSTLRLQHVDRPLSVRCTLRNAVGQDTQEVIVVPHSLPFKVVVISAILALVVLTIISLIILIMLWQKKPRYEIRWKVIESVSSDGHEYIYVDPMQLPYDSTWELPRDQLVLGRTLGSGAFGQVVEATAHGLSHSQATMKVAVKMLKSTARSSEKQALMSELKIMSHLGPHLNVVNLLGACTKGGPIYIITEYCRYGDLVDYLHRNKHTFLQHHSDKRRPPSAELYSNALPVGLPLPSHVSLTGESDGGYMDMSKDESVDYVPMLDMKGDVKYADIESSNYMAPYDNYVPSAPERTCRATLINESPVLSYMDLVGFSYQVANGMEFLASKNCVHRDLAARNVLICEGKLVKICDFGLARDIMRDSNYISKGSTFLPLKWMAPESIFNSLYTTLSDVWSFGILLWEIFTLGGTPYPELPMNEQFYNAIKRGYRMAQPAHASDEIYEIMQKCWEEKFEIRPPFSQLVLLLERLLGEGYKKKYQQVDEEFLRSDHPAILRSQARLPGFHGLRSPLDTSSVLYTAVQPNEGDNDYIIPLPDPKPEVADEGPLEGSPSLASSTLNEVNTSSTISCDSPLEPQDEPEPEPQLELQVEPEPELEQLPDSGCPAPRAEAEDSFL", "assay": "Inhibition of PDGFRB (unknown origin) expressed in HEK293 cells at 500 nM preincubated for 1 hr followed by compound washout measured after 30 mins by qPCR analysis relative to control", "type": "cell-based"}, "[9]": {"molecular_target": "Tyrosine-protein kinase Fyn (Homo sapiens) (UniProt P06241)", "assay": "Inhibition of FYN (unknown origin) SH3 domain expressed in HEK293 cells at 500 nM preincubated for 1 hr followed by compound washout measured after 30 mins by qPCR analysis", "type": "cell-based"}, "[10]": {"molecular_target": "Tyrosine-protein kinase Fer (Homo sapiens) (UniProt P16591)", "assay": "Inhibition of FER (unknown origin) SH3 domain expressed in HEK293 cells at 500 nM preincubated for 1 hr followed by compound washout measured after 30 mins by qPCR analysis", "type": "cell-based"}, "[11]": {"molecular_target": "Tyrosine-protein kinase Fes/Fps (Homo sapiens) (UniProt P07332)", "assay": "Inhibition of FES (unknown origin) SH3 domain expressed in HEK293 cells at 500 nM preincubated for 1 hr followed by compound washout measured after 30 mins by qPCR analysis", "type": "cell-based"}, "[12]": {"molecular_target": "Tyrosine-protein kinase JAK2 (Homo sapiens) (UniProt O60674)", "sequence (O60674 whole entry, the tested form may be a part)": "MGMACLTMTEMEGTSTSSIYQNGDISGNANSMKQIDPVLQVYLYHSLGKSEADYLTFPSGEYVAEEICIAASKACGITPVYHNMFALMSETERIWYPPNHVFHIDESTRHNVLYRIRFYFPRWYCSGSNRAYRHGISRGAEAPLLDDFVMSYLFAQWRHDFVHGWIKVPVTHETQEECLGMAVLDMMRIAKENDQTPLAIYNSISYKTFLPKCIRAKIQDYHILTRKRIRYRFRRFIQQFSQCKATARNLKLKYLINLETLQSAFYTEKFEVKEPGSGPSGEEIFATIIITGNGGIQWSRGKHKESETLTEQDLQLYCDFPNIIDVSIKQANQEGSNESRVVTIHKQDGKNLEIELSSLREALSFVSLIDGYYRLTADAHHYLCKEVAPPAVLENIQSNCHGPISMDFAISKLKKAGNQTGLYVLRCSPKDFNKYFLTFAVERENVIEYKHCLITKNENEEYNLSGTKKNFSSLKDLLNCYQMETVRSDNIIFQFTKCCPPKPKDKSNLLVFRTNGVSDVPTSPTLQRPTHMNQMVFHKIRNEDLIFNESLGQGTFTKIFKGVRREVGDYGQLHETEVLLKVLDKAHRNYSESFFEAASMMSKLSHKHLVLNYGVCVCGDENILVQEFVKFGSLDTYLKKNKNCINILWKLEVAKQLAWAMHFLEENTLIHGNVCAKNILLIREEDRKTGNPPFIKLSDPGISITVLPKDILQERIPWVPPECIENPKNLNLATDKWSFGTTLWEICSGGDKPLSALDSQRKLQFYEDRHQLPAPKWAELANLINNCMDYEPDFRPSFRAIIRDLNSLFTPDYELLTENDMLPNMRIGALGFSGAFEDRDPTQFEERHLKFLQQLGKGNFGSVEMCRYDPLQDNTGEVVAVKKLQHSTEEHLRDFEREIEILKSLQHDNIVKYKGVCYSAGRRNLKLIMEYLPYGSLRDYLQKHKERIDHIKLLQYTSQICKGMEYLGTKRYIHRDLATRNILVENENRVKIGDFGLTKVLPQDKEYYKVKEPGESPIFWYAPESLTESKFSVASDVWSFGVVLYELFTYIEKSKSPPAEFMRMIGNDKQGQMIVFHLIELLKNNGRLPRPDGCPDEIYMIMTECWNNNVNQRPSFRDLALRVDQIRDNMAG", "assay": "Inhibition of JAK2 (unknown origin) SH2 domain expressed in HEK293 cells at 500 nM preincubated for 1 hr followed by compound washout measured after 30 mins by qPCR analysis", "type": "cell-based"}, "[13]": {"molecular_target": "Tyrosine-protein kinase JAK1 (Homo sapiens) (UniProt P23458)", "sequence (P23458 whole entry, the tested form may be a part)": "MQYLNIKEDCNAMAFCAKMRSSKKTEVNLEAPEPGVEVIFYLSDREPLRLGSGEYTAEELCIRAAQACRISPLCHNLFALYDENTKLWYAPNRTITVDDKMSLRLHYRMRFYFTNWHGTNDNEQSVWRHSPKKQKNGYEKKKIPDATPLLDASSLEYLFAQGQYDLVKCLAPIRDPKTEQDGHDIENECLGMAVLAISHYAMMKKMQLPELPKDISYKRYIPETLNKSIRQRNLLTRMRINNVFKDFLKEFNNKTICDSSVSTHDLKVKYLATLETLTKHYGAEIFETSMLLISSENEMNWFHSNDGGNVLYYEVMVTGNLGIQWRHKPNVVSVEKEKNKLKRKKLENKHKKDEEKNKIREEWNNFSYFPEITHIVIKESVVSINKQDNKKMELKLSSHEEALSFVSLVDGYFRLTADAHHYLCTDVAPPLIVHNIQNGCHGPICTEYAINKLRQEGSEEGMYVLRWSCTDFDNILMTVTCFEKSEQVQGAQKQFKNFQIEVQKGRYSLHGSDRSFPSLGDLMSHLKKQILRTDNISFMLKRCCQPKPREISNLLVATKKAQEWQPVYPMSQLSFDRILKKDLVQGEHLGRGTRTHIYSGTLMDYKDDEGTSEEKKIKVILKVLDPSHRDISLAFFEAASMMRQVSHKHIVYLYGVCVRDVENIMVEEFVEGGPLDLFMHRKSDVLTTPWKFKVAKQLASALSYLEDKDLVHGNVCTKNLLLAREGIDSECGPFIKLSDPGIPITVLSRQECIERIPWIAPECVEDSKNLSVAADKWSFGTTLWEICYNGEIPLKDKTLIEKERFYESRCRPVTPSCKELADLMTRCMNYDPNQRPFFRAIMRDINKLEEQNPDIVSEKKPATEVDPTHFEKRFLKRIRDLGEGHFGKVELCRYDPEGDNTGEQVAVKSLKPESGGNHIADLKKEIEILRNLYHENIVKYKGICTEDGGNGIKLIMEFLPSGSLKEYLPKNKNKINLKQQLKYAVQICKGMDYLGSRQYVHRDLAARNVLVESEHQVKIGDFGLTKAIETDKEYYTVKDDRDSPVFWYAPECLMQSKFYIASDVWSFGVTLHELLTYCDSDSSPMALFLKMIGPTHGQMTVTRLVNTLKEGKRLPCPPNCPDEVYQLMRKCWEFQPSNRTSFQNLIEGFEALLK", "assay": "Inhibition of JAK1 (unknown origin) SH2 domain expressed in HEK293 cells at 500 nM preincubated for 1 hr followed by compound washout measured after 30 mins by qPCR analysis", "type": "cell-based"}, "[14]": {"molecular_target": "Proto-oncogene tyrosine-protein kinase Src (Homo sapiens) (UniProt P12931)", "sequence (P12931 2-536 limits assumed)": "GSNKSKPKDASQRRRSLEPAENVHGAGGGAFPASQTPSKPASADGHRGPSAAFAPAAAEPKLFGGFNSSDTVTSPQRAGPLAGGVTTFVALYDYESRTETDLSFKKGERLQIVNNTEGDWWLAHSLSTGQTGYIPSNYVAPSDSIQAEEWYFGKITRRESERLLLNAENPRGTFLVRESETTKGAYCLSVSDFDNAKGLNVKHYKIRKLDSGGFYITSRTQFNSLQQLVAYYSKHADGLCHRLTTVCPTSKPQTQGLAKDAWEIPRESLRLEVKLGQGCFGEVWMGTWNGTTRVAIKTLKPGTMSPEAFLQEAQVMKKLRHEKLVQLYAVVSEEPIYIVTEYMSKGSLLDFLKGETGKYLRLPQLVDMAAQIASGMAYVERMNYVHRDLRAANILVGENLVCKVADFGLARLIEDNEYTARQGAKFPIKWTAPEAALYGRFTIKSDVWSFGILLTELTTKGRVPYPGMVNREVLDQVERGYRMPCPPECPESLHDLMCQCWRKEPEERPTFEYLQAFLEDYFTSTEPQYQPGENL", "assay": "Inhibition of c-Src (unknown origin) at 5 uM after 120 mins relative to control"}, "[15]": {"molecular_target": "Tyrosine-protein kinase JAK1 (Homo sapiens) (UniProt P23458)", "assay": "Inhibition of JAK1 (unknown origin) at 5 uM after 120 mins"}, "[16]": {"molecular_target": "Tyrosine-protein kinase JAK2 (Homo sapiens) (UniProt O60674)", "assay": "Inhibition of JAK2 (unknown origin) at 5 uM after 120 mins relative to control"}, "[17]": {"molecular_target": "Mitogen-activated protein kinase 3 (Homo sapiens) (UniProt P27361)", "sequence (P27361 whole entry)": "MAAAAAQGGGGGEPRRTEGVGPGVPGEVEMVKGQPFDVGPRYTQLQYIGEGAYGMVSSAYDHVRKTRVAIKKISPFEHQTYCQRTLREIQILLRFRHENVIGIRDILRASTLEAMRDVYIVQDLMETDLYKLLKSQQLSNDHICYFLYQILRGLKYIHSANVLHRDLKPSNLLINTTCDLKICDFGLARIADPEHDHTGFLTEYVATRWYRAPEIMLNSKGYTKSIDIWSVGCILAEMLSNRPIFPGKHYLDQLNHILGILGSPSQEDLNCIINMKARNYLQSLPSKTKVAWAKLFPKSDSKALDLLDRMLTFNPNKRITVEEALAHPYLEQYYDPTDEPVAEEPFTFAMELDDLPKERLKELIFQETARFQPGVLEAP", "assay": "Inhibition of ERK1 (unknown origin) at 5 uM after 120 mins"}, "[18]": {"molecular_target": "RAC-alpha serine/threonine-protein kinase (Homo sapiens) (UniProt P31749)", "assay": "Inhibition of AKT1 (unknown origin) at 5 uM after 120 mins"}, "[19]": {"molecular_target": "Epidermal growth factor receptor (Homo sapiens) (UniProt P00533)", "assay": "Inhibition of EGFR in human 147EF cells after 6 hrs by Western blotting analysis", "type": "cell-based"}, "[20]": {"organism": "Homo sapiens", "assay": "Inhibition of MAPK in human 147EF cells after 6 hrs by Western blotting analysis", "type": "cell-based"}, "[21]": {"organism": "Homo sapiens", "assay": "Inhibition of AKT in human 147EF cells after 6 hrs by Western blotting analysis", "type": "cell-based"}, "[22]": {"molecular_target": "Proto-oncogene tyrosine-protein kinase Src (Homo sapiens) (UniProt P12931)", "assay": "Inhibition of Src in human 147EF cells after 6 hrs by Western blotting analysis", "type": "cell-based"}, "[23]": {"molecular_target": "Tyrosine-protein kinase JAK2 (Homo sapiens) (UniProt O60674)", "assay": "Inhibition of JAK2 in human 147EF cells after 6 hrs by Western blotting analysis", "type": "cell-based"}, "[24]": {"molecular_target": "T2, Signal transducer and activator of transcription 5A (Homo sapiens, UniProt P42229)", "T2 sequence (P42229 whole entry)": "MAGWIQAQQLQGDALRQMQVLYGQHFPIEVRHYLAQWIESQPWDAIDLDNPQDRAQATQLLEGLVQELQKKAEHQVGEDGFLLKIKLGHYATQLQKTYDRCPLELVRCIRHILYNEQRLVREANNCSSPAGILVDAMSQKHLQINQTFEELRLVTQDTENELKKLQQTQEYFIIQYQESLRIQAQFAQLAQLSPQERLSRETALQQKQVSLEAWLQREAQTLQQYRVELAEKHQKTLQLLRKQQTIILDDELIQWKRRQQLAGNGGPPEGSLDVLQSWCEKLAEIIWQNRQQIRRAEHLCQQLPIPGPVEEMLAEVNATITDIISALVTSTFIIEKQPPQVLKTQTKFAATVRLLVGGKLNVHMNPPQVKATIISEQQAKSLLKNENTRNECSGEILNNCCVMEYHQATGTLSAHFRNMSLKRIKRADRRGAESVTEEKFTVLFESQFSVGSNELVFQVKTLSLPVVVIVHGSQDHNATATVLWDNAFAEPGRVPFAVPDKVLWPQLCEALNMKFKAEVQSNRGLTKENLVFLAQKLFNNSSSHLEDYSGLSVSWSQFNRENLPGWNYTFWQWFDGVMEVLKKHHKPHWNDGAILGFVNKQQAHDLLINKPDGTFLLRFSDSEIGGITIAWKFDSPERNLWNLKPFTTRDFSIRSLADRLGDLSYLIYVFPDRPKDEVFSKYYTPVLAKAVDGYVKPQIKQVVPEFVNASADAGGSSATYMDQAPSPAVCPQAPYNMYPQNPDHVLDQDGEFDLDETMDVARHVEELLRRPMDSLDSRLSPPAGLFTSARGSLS", "assay": "Binding affinity to His-tagged STAT5 (unknown origin) by SPR spectroscopic analysis", "outline": "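SPR binding to STAT3 and STAT5 proteins was run at several analyte concentrations: 5.000, 1.667, 0.556 and 0.185 μM.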"}, "[25]": {"assay": "Cytotoxicity against HF2006 cells assessed as cell viability at 5 uM after 3 days by Alamar Blue assay", "type": "cell-based", "details": "human, 72 h", "outline": "(§2)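 Normal human fetal astrocytes (healthy, non-tumor cells) were exposed to compounds at concentrations up to 5 μM, with viability as the cytotoxicity read-out.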"}, "[26]": {"assay": "Cytotoxicity against HF2003 cells assessed as cell viability at 5 uM after 3 days by Alamar Blue assay", "type": "cell-based", "details": "human, 72 h", "outline": "as §2"}, "[27]": {"tested_on": "BT73", "assay": "Antitumor activity against human BT73 cells xenografted in NOD-SCID mouse assessed as induction of apoptosis in tumor at 10 mg/kg, ip administered as 4 days on/3 days off schedule measured 2 hrs post last dose by TUNEL assay", "type": "functional, organism-based", "set-up": "dose 10 mg/kg", "outline": "as §1"}, "[28]": {"tested_on": "BT73", "assay": "Antitumor activity against human BT73 cells xenografted in NOD-SCID mouse assessed as tumor growth inhibition by measuring downregulation of Ki67 protein expression at 10 mg/kg, ip administered as 4 days on/3 days off schedule measured 2 hrs post last dose", "type": "functional, organism-based", "set-up": "dose 10 mg/kg", "outline": "as §1"}, "[29]": {"tested_on": "Mus musculus", "assay": "In vivo inhibition of STAT3 phosphorylation in tumor of NOD-SCID mouse xenografted with human BT73 cells at 10 mg/kg, ip administered as 4 days on/3 days off schedule measured 2 hrs post last dose", "type": "functional, organism-based", "set-up": "dose 10 mg/kg", "outline": "as §1"}, "[30]": {"assay": "Cytotoxicity against human 30M cells assessed as cell viability after 3 days by Alamar Blue assay", "details": "72 h"}, "[31]": {"assay": "Cytotoxicity against human 84EF cells assessed as cell viability after 3 days by Alamar Blue assay", "details": "72 h"}, "[32]": {"assay": "Cytotoxicity against human 25EF cells assessed as cell viability after 3 days by Alamar Blue assay", "details": "72 h"}, "[33]": {"assay": "Cytotoxicity against human 73EF cells assessed as cell viability after 3 days by Alamar Blue assay", "details": "72 h"}, "[34]": {"assay": "Cytotoxicity against human 67EF cells assessed as cell viability after 3 days by Alamar Blue assay", "details": "72 h"}, "[35]": {"assay": "cells", "details": "Homo sapiens, 72 h"}, "[36]": {"molecular_target": "Platelet-derived growth factor receptor beta (Homo sapiens) (UniProt P09619)", "assay": "Inhibition of PDGFRB (unknown origin) at 10 uM by enzymatic assay"}}, "note": "Activity calls are given as the source filed them. No cut-off for these calls is given here.", "data": [{"molecule": "CN(CC(=O)N(Cc1ccc(C2CCCCC2)cc1)c1ccc(C(=O)O)cc1)S(=O)(=O)c1c(F)c(F)c(F)c(F)c1F", "values": [{"measurement": "Activity", "setting": "[1]", "value": "Active"}, {"measurement": "Activity", "setting": "[2]", "value": "Active"}, {"measurement": "inhibition", "setting": "[3]", "value": "Active"}, {"measurement": "IC50", "setting": "[4]", "value": 1030, "unit": "nM"}, {"measurement": "inhibition", "setting": "[5]", "value": "Active"}, {"measurement": "IC50", "setting": "[6]", "value": 430, "unit": "nM"}, {"measurement": "inhibition", "setting": "[7]", "value": "Active"}, {"measurement": "inhibition", "setting": "[8]", "value": 35, "unit": "%"}, {"measurement": "inhibition", "setting": "[9]", "value": "inactive"}, {"measurement": "inhibition", "setting": "[10]", "value": "inactive"}, {"measurement": "inhibition", "setting": "[11]", "value": "inactive"}, {"measurement": "inhibition", "setting": "[12]", "value": "inactive"}, {"measurement": "inhibition", "setting": "[13]", "value": "inactive"}, {"measurement": "inhibition", "setting": "[14]", "value": 50, "unit": "%"}, {"measurement": "inhibition", "setting": "[15]", "value": "inactive"}, {"measurement": "inhibition", "setting": "[16]", "value": 50, "unit": "%"}, {"measurement": "inhibition", "setting": "[17]", "value": "inactive"}, {"measurement": "inhibition", "setting": "[18]", "value": "inactive"}, {"measurement": "inhibition", "setting": "[19]", "value": "inactive"}, {"measurement": "inhibition", "setting": "[20]", "value": "inactive"}, {"measurement": "inhibition", "setting": "[21]", "value": "inactive"}, {"measurement": "inhibition", "setting": "[22]", "value": "inactive"}, {"measurement": "inhibition", "setting": "[23]", "value": "inactive"}, {"measurement": "Kd", "setting": "[24]", "value": 464, "unit": "nM"}, {"measurement": "Activity", "setting": "[25]", "value": "Non-toxic"}, {"measurement": "Activity", "setting": "[26]", "value": "Non-toxic"}, {"measurement": "Activity", "setting": "[27]", "value": "Active"}, {"measurement": "TGI", "setting": "[28]", "value": "Active"}, {"measurement": "inhibition", "setting": "[29]", "value": "Active"}, {"measurement": "IC50", "setting": "[30]", "value": 100, "unit": "nM"}, {"measurement": "IC50", "setting": "[31]", "value": 102, "unit": "nM"}, {"measurement": "IC50", "setting": "[32]", "value": 234, "unit": "nM"}, {"measurement": "IC50", "setting": "[33]", "value": 162, "unit": "nM"}, {"measurement": "IC50", "setting": "[34]", "value": 106, "unit": "nM"}, {"measurement": "IC50", "setting": "[35]", "value": 66, "unit": "nM"}, {"measurement": "inhibition", "setting": "[36]", "value": "inactive"}]}]}
